Source: ChEMBL document CHEMBL1154738, “Vascular disrupting activity of tubulin-binding 1,5-diaryl-1H-imidazoles” (J Med Chem, 2009)
Calls of active or inactive are those of the source. The calls are words filed in the database; no cut-off is given here.

Experiments:
[1] = Dissociation constant, pKa of the compound; type: physicochemical
HUVEC [2] = assay: Cytotoxicity against HUVEC after 1 hr by crystal violet staining; type: functional, cell-based, Homo sapiens
HUVEC [3] = assay: Vascular disrupting activity in HUVEC assessed as change in cell morphology with detachment form substrate after 1 hr by crystal violet staining-based inverted light microscopy; type: functional, Homo sapiens
Summary of the method: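 HUVEC treated for 1 h with compound; morphology (cell retraction, rounding, detachment from substrate) examined by light microscopy.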

HUVEC [4] = assay: Cytotoxicity against HUVEC after 72 hrs by crystal violet staining; type: functional, cell-based, Homo sapiens
NCI-H460 = assay: Growth inhibition of human NCI-H460 cells after 3 days by crystal violet staining; type: functional; conditions: NCI-H460, 72 h
HCT-15 = assay: Growth inhibition of human HCT15 cells after 3 days by crystal violet staining; type: functional; conditions: HCT-15, 72 h
[5] = Growth inhibition of human NCI60 cells after 3 days by crystal violet staining; type: functional; conditions: NCI60, 72 h
Mus musculus = assay: Vascular disrupting activity in C57BL/6N mouse assessed as rapid decrease in FGF2-induced vessel formation on permissive matrix at 20 m/kg, ip after 1 hr by FTC-conjugated staining based confocal microscopy; type: functional, organism-based
Summary of the method: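 Matrigel plug containing FGF-2 implanted in mice, vessels allowed to form over 7 days (plug without FGF-2 as negative control). Single ip dose given, then functional perfused vessels visualized 1 h later with FITC-isolectin B4 by confocal microscopy; at least three images per sample, n = 5.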

HUVEC [6] = assay: Vascular disrupting activity in HUVEC assessed as disruption of capillary-like structure formation on permissive matrix at 1 uM after 1 hr by microscopy; type: functional, cell-based; conditions: Homo sapiens
Summary of the method: (§1)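 HUVEC seeded on 3D Matrigel form capillary-like cord networks by 24 h; compound then added to formed cords and images taken 1 h later to assess cord disruption and shortening.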

MDA-MB-435 [7] = assay: Induction of necrosis in central region of human MDA-MB-435 cells exenografted in NCr nu/nu mouse at 20 mg/kg, ip administered as single dose measured after 24 hrs by haematoxylin/eosin staining-based histopathological analysis; type: functional, organism-based; design: dose 20 mg/kg
MDA-MB-435 [8] = assay: Induction of necrosis in central region of human MDA-MB-435 cells exenografted in NCr nu/nu mouse at 80 mg/kg, ip administered as single dose measured after 24 hrs by haematoxylin/eosin staining-based histopathological analysis; type: functional, organism-based; design: dose 80 mg/kg
HUVEC [9] = assay: Vascular disrupting activity in HUVEC assessed as disruption of capillary-like structure formation on permissive matrix at 0.1 uM after 1 hr by microscopy; type: functional, cell-based; conditions: Homo sapiens; summary of the method: as §1
HUVEC [10] = assay: Vascular disrupting activity in HUVEC assessed as appearance of blebbing morphology of rounded cells after 1 hr by FITC-onjugated DAPI staining-based immunofluorescence assay; type: functional, cell-based; conditions: Homo sapiens
Summary of the method: (§2)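 HUVEC exposed to vehicle or compound (0.1-1 μM range) for 1 h, then tubulin cytoskeleton examined by immunofluorescence for microtubule disorganization and blebbing of rounded cells.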

HUVEC [11] = assay: Vascular disrupting activity in HUVEC assessed as disorganization of microtubule after 1 hr by FITC-onjugated DAPI staining-based immunofluorescence assay; type: functional, cell-based; conditions: Homo sapiens; summary of the method: as §2
HUVEC [12] = assay: Vascular disrupting activity in HUVEC assessed as appearance of blebbing morphology of rounded cells at 0.1 uM after 1 hr by FITC-onjugated DAPI staining-based immunofluorescence assay; type: functional, cell-based; conditions: Homo sapiens; summary of the method: as §2
HUVEC [13] = assay: Vascular disrupting activity in HUVEC assessed as disorganization of microtubule at 0.1 uM after 1 hr by FITC-onjugated DAPI staining-based immunofluorescence assay; type: functional, cell-based; conditions: Homo sapiens; summary of the method: as §2

For COc1cc(-n2cncc2-c2ccc3ccccc3c2)cc(OC)c1OC [listing 1 of 3 here], the pKa [1] was 5.58, the IC50 (HUVEC [2]; huvec) was 2100 nM and the IC50 (HUVEC [3]; huvec) was 40 nM. It also gave an IC50 (HUVEC [4]; huvec) of 110 nM.

For COc1ccc(-c2cncn2-c2cc(OC)c(OC)c(OC)c2)cc1F, the IC50 (HUVEC [2]; Homo sapiens, HUVEC, 1 h) was 17000 nM, the IC50 (HUVEC [3]; Homo sapiens, HUVEC, 1 h) was 17300 nM and the GI50 (NCI-H460) was < 10 nM. For the same compound, the IC50 (HUVEC [4]; Homo sapiens, HUVEC, 72 h) was 450 nM, the GI50 (HCT-15) was < 10 nM and the GI50 [5] was 39.8 nM.

In the case of COc1ccc(-c2nccn2-c2cc(OC)c(OC)c(OC)c2)cc1, the GI50 (NCI-H460) is reported as 1580 nM, the GI50 (HCT-15) is reported as 1150 nM and the GI50 [5] is reported as 4570 nM.

With COc1cc(-n2cncc2-c2ccc3ccccc3c2)cc(OC)c1OC [listing 2 of 3 here] the IC50 (HUVEC [2]; huvec) was 28300 nM, the IC50 (HUVEC [3]; huvec) was 41500 nM and the GI50 (NCI-H460) was 18 nM. For the same compound, the IC50 (HUVEC [4]; huvec) was 540 nM, the GI50 (HCT-15) was 17 nM and the GI50 [5] was 72.4 nM.

With COc1cc(-n2cncc2-c2ccc3ccccc3c2)cc(OC)c1OC [listing 3 of 3 here] the Activity (Mus musculus) was “Active”, the Activity (HUVEC [6]) was “Active” and the Activity (MDA-MB-435 [7]) was “Active”. For the same compound, the Activity (MDA-MB-435 [8]) was “Active”, the Activity (HUVEC [9]) was “Active” and the Activity (HUVEC [10]) was “Dose-dependent effect”. For the same compound, the Activity (HUVEC [11]) was “Dose-dependent effect”.

With COc1ccc(/C=C\c2cc(OC)c(OC)c(OC)c2)cc1O [COMBRETASTATIN A4] the Activity (HUVEC [12]) was “Active”, the IC50 (HUVEC [2]; Homo sapiens, HUVEC, 1 h) was 400 nM and the IC50 (HUVEC [3]; Homo sapiens, HUVEC, 1 h) was 10 nM. The GI50 (NCI-H460) was < 10 nM, the Activity (HUVEC [13]) was “Active” and the IC50 (HUVEC [4]; Homo sapiens, HUVEC, 72 h) was 5 nM. The GI50 (HCT-15) was < 10 nM and the GI50 [5] was 100 nM.

COc1cc(-n2ccnc2-c2ccc(N(C)C)cc2)cc(OC)c1OC showed a GI50 (NCI-H460) of 270 nM and a GI50 (HCT-15) of 80 nM.

Compound COc1cc(-n2ccnc2-c2ccc3ccccc3c2)cc(OC)c1OC has a GI50 (NCI-H460) of 37 nM, a GI50 (HCT-15) of 51 nM and a GI50 [5] of 151 nM.

COc1cc(-n2cncc2-c2ccc(N(C)C)cc2)cc(OC)c1OC showed a GI50 (NCI-H460) of 79 nM and a GI50 (HCT-15) of 36 nM.

With COc1ccc(-c2cncn2-c2cc(OC)c(OC)c(OC)c2)cc1 [listing 1 of 2 here] the pKa [1] was 6.82, the IC50 (HUVEC [2]; huvec) was 20000 nM and the IC50 (HUVEC [3]; huvec) was 950 nM. For the same compound, the IC50 (HUVEC [4]; huvec) was 540 nM.

With COc1ccc(-c2cncn2-c2cc(OC)c(OC)c(OC)c2)cc1 [listing 2 of 2 here] the IC50 (HUVEC [2]; Homo sapiens, HUVEC, 1 h) was 36100 nM, the IC50 (HUVEC [3]; huvec) was 6530 nM and the GI50 (NCI-H460) was 363 nM. The IC50 (HUVEC [4]; Homo sapiens, HUVEC, 72 h) was 600 nM, the GI50 (HCT-15) was 170 nM and the GI50 [5] was 257 nM.
